Screening data: PubChem, The Scripps Research Institute Molecular Screening Center
A selection: hits, their analogues and other compounds. The true share with any hit is near 1.6%.
sPLA2-III inh: Blocks human group III sPLA2 activity. Q9NZ20. QFRET BODIPY PC-A2 liposome hydrolysis, fluorescence. inhibition, % at 12.2 µM. actives 0.56% (n = 370,000);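 active means inhibition above mean plus 3 SD of compounds lying within the high and low control bounds, cut at about 19% in these data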
PLCg1 inh: blocks human PLC-gamma1 enzyme activity; AID 720700; purified PLC-gamma1, fluorogenic substrate, fluorescence; inhibition, % at 12.2 µM; P19174; actives 0.84% (n = 370,000); in the data active means inhibition above about 9.5%
PLCb3 inh: inhibitors of human phospholipase C beta3. Q01970. Purified PLC-beta3, fluorogenic substrate, fluorescence. inhibition, % at 12.2 µM. actives 0.18% (n = 370,000). AID 720704; in the data active means inhibition above about 11%
proCasp7 act: counter-screen for procaspase-3 activators: activators of human procaspase-7. AID 463210. actives 0.093% (n = 330,000). activation, % at 8.5 µM. P55210. recombinant procaspase-7, Ac-DEVD-pNA absorbance 405 nm; D23A/D198A/D206A triple mutant, cannot self-cleave; scale: DMSO 0, 5 µM enzyme 100;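 active means percent activation above the screen-wide mean plus 3 SD, cut at about 25% in these data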
Target sequence (P55210 whole entry D23A/D198A/D206A): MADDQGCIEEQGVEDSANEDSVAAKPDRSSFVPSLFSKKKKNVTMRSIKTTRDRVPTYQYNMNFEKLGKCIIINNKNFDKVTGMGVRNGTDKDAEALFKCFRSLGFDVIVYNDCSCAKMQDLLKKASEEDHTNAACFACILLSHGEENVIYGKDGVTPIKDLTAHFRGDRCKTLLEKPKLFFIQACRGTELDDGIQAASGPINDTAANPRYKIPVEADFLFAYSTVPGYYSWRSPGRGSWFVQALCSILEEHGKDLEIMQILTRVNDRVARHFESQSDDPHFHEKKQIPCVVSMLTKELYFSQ
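Material: Procaspase-7 triple mutant (PC-7 D3A) | Quantity: 2 µM procaspase-7 mutant as dispensed | Reagent: DEVD-pNA substrate | Times: 1 h preincubation, 2 h reaction | Technique: 405 nm absorbance of p-nitroaniline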
proCasp3 act: activates human procaspase-3; P42574; recombinant procaspase-3 D3A, Ac-DEVD-pNA absorbance 405 nm; activation, % at 8.5 µM; actives 0.11% (n = 330,000); AID 463141;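 active means activation above the mean of all tested compounds plus 3 SD, cut at about 21% in these data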
Target sequence (P42574 whole entry D9A/D28A/D175A): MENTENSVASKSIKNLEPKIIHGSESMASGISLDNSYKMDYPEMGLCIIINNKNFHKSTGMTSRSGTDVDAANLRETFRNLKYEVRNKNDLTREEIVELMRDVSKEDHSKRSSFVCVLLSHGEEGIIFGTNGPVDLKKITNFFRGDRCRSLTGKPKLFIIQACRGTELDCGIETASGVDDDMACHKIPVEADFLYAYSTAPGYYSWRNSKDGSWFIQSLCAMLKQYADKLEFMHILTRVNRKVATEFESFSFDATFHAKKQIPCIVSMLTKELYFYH
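Compound: 8.5 µM single point, 0.8% DMSO / Material: Autoprocessing-dead procaspase-3 D3A mutant enzyme / Timing: 1 h preincubation plus 2 h reaction at 25 °C / Medium: Zinc-free HEPES/NaCl buffer with 0.01% Triton X-100 at pH 7.4 / Technique: 405 nm absorbance of p-nitroaniline, reads at 0 and 120 min / Repeats: one well per compound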
hGIII sPLA2 conf: human GIII-sPLA2 inhibition, confirmation | shares compounds with sPLA2-III inh | recombinant hGIII-sPLA2, BODIPY PC-A2 QFRET fluorescence | inhibition, % at 12.2 µM | actives 34% (n = 2,000) | AID 743280;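 active means mean inhibition across triplicates above the hit cutoff set in the earlier primary screen, cut at about 19% in these data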
535nm interf: 535nm fluorescence interference, HGIII-sPLA2 counter-screen; shares compounds with sPLA2-III inh; BODIPY FL product fluorescence interference, QFRET; inhibition, % at 12.2 µM; actives 8.5% (n = 2,000); AID 743282;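 active means average inhibition above the solvent-only control mean plus 3 SD, cut at about 6% in these data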
BODIPY interf DR: 535nm optical interference dose response, HGIII-sPLA2 counter-screen | shares compounds with sPLA2-III inh | BODIPY FL product fluorescence interference, cell-free | IC50, µM | 240 tested, under 10 active | AID 743455;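 active means IC50 at or below 10 µM; inactive means IC50 above 10 µM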
Numbers stand for hits; - = inactive; . = no result shown.

SMILES | sPLA2-III inh | PLCg1 inh | PLCb3 inh | proCasp7 act | proCasp3 act | hGIII sPLA2 conf | 535nm interf | others
S=C(NCCCN1CCOCC1)N1CCN(c2cccc(Cl)c2)CC1 | - | - | - | - | - | . | .
COC(=O)c1ccc(CNCC(=O)Nc2ccc(C(=O)OC)cc2)cc1 | - | - | - | - | - | . | .
O=C(CN1C2=NCCCN2c2ccccc21)c1cccc(Br)c1 | - | - | - | - | - | . | .
CCc1nc2ccc(C(=O)Nc3ccc4c(c3)OCC(=O)N4)cn2c1N(C)Cc1nccn1C | - | - | - | . | . | . | .
CC(C)(C)c1ccc(C(=O)NCC(=O)NNC(=O)c2ccccc2O)cc1 | 21 | - | - | - | - | - | -
CCOC(=O)c1c(C)[nH]c(C(=O)COC(=O)[C@H](C)N2C(=O)C3CCCCC3C2=O)c1C (stereo partly specified) | - | - | - | . | . | . | .
O=C(CNS(=O)(=O)c1ccccc1)OCC(=O)c1ccc([N+](=O)[O-])cc1 | 25 | - | - | - | - | - | -
Cc1cc(C(=O)N/N=C/C=C/c2ccccc2)n[nH]1 | - | - | - | - | - | . | .
Cc1ccc(/C=N/n2c(-c3cccnc3)n[nH]c2=S)s1 | 28 | - | - | - | - | 19 | -
C[C@H](CO)N1C[C@H](C)[C@H](CN(C)C(=O)c2ccc3ccn(C)c3c2)OCc2cnnn2CCCC1=O | - | - | - | . | . | . | .
COc1cc(F)ccc1-c1cc(C(=O)Nc2ccc(NC(C)=O)cc2)[nH]n1 | - | - | - | . | . | . | .
NC(c1ccccc1)c1csc(NC(=O)NCCc2ccccc2)n1 (stereo unspecified) | 25 | - | - | . | . | - | -
Cc1nnsc1C(=O)N/N=C/c1ccc2ccccc2c1O | 37.7 | - | - | - | - | 21.0 | -
COc1ccc(NS(=O)(=O)c2ccc(N)cc2)nn1 | . | . | . | - | - | . | .
COc1ccccc1N1CCN(c2ccc([N+](=O)[O-])cc2Cl)CC1 | 20.4 | - | - | - | - | - | -
O=C(CC[C@H]1O[C@@H](n2cnc3c(NC(=O)c4ccccc4)ncnc32)[C@H](O)[C@@H]1O)N[C@@H](CO)Cc1c[nH]c2ccccc12 | - | - | - | . | . | . | .
OC[C@@H]1[C@@H](c2ccccc2)C(c2cccc(Cl)c2)=NN1c1ccccc1 | - | - | - | - | - | . | .
Cc1nnsc1C(=O)N/N=C/c1ccccc1 | - | - | - | - | - | . | .
O=C(OCc1ccccc1)/C(=C(\O)c1ccccc1Br)c1ccc(-c2ccccc2)cn1 | - | - | - | - | - | . | .
CCCn1c(N)c(N(CCOC)C(=O)/C=C/c2cccc(Cl)c2)c(=O)[nH]c1=O | - | - | - | - | - | . | .
O=C1c2cccc(NCCCNCCO)c2C(=O)c2cccc(NCCCNCCO)c21 | 27 | - | - | . | . | 25 | -
CC(C)Cn1c(-c2ccc(F)cc2)n[nH]c1=S | - | - | - | - | - | . | .
CC(Sc1ccc(Cl)cc1)C(=O)NNC(=O)c1ccccc1O (stereo unspecified) | 23 | - | - | - | - | - | -
COc1ccc(CCNC(=O)Nc2nc(C(N)C3CCCCC3)cs2)cc1OC (stereo unspecified) | 22 | - | - | . | . | - | -
O=C(Nc1nc(-c2ccccn2)cs1)c1ccc(Br)s1 | 38 | - | - | - | - | 27 | -
SMILES | sPLA2-III inh | PLCg1 inh | PLCb3 inh | proCasp7 act | proCasp3 act | hGIII sPLA2 conf | 535nm interf | others
COC(=O)c1ccc(NC(=O)CNCc2ccncc2)cc1 | 21 | - | - | - | - | - | -
COc1ccc(C(=O)Cn2cnc3ccc(Cl)cc3c2=O)cc1F | - | - | - | - | - | . | .
COc1ccc2c(c1)-c1c(sn(-c3ccccc3)c1=S)C(C)(C)N2 | - | - | - | - | - | . | .
CCNC(=O)C1(C)CCCN(CC(=O)c2ccccc2OC)C1 (stereo unspecified) | - | - | - | . | . | . | .
CCOc1ccccc1NC(=O)COC(=O)c1nc2nccc(C)n2n1 | - | - | - | - | - | . | .
O=C(Nc1ccc(-c2noc(-c3ccccc3F)n2)cc1)c1cccs1 | 21 | - | - | - | - | - | -
Cc1cc(C)cc(NC(=O)N2CCC(c3nc4ccc(Cl)cc4[nH]3)CC2)c1 | - | - | - | . | . | . | .
Cc1ccc(C)c(NC(=S)N/N=C/C(C)c2ccccc2)c1 (stereo unspecified) | 22 | - | - | - | - | - | -
Cc1ccccc1C(=O)NCCCCc1ccccc1 | - | - | - | - | - | . | .
CCSC1=NCCN1S(=O)(=O)c1ccccc1 | - | - | - | - | - | . | .
C=CCn1c2ccccc2c(=O)c2cc(C#CC[C@@H](C)O)ccc21 | - | - | - | - | - | . | .
O=C(Nc1nc2ccccc2[nH]1)c1ccc(F)c(S(=O)(=O)N2CCOCC2)c1 | 21 | - | - | - | - | - | -
Clc1ccc(N=NN2CCOCC2)cc1 | 19 | - | - | - | - | - | -
NC(=O)CN(c1ccccc1)C1SC(=O)N(Cc2ccccc2)C1=O (stereo unspecified) | - | - | - | - | - | . | .
S=C(Nc1ccccc1)Nc1nc2ccccc2n1CCOc1ccccc1 | 21.3 | - | - | - | - | 25.4 | -
Cn1nc(C(=O)O)c(=O)n(C)c1=O | - | - | - | . | . | . | .
Nc1ccc(N=Nc2ccccc2O)c(N)c1 | 21 | - | - | - | - | 56 | 21
CC(C)C[C@@H](CO)NS(=O)(=O)c1cc(Cl)ccc1F | - | - | - | . | . | . | .
O=C(Nc1nnc(-c2ccccc2Cl)s1)C1CCN(S(=O)(=O)c2ccc(Cl)cc2)CC1 | - | - | - | - | - | . | .
O=C(NNC(=O)c1ccccc1O)c1ccc(Cl)c(S(=O)(=O)N2CCCCC2)c1 | 20 | - | - | - | - | - | -
COc1cccc(N=Nc2c(=O)[nH]n3c(C)cc(C)nc23)c1 | 22 | - | - | - | - | - | -
CC(=O)OCC(=O)C1CCC2C3CC=C4CC(O)CCC4(C)C3CCC12C (stereo unspecified) | - | - | - | - | - | . | .
COc1ccc2cc(-c3[nH]ncc3CN3C[C@@H]4CCC[C@H]3C4)ccc2c1 | - | - | - | - | - | . | .
Oc1ccc(C[C@H]2CN([C@@H](Cc3ccccc3)CN3CCCC3CN3C(=S)NC[C@@H]3Cc3ccccc3)C(=S)N2CC2CCCCC2)cc1 (stereo partly specified) | - | - | - | . | . | . | .
CC(C)n1c(=S)[nH]c2scc(-c3cccs3)c2c1=O | 23 | - | - | - | - | 48 | 9.6
Cn1c(SCC(=O)NNC(=O)c2ccccc2O)nnc1-c1ccccc1 | - | - | - | - | - | . | .
Cc1ccc2nc(-c3ccc(NC(=O)CSc4nnc(-c5cc(C)[nH]n5)n4N)cc3)sc2c1 | - | - | - | . | . | . | .
